Values after ≈ are worked out from the molar mass of the structure shown.
Experiments:
[1] = target: Potassium voltage-gated channel subfamily A member 5 (Homo sapiens, UniProt P22460); test: Inhibition of human Kv1.5 expressed in CHO cells by patch-clamp technique; type: cell-based
Procedure, shortened: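 Human Kv1.5 stably expressed in CHO cells. IC50 was determined by automated patch clamp on the IonWorks platform.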

[2] = target: Voltage-gated inwardly rectifying potassium channel KCNH2 (Homo sapiens, UniProt Q12809); test: Inhibition of human ERG by patch-clamp technique
[3] = Aqueous solubility at pH 7.4 by direct UV method; type: physicochemical; conditions: aqueous medium
Procedure, shortened: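 Solubility measured in pH 7.4 buffer with direct UV read-out.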

[4] = Metabolic stability in human liver microsomes assessed as half life; type: ADME, Microsome
Procedure, shortened: (§1)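 Test compound at 1 μM incubated with 1 mg/mL male beagle dog or male human liver microsomal protein. Half-life was determined from compound loss.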

CYP3A4 = CYP3A4 (Homo sapiens, UniProt P08684); test: Inhibition of CYP3A4 at 3 uM by fluorescent method; type: ADME
Procedure, shortened: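 CYP3A4 inhibition measured by a fluorescent method.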

[5] = target: Sodium channel protein type 5 subunit alpha (Homo sapiens, UniProt Q14524); test: Inhibition of Nav1.5 expressed in CHO cells by patch-clamp technique; type: cell-based
Procedure, shortened: (§2)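 Electrophysiology IC50 measured in stably transfected cell lines: CHO for Nav1.5, Kv1.1, Kv1.3 and Kv4.3, and HEK for Cav1.3 and Cav1.2.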

[6] = target: Potassium voltage-gated channel subfamily A member 1 (Homo sapiens, UniProt Q09470); test: Inhibition of Kv1.1 expressed in CHO cells by patch-clamp technique; type: cell-based; procedure, shortened: as §2
[7] = target: Potassium voltage-gated channel subfamily A member 3 (Homo sapiens, UniProt P22001); test: Inhibition of Kv1.3 expressed in CHO cells by patch-clamp technique; type: cell-based; procedure, shortened: as §2
[8] = target: T1, A-type voltage-gated potassium channel KCND3 (Homo sapiens, UniProt Q9UK17); test: Inhibition of Kv4.3 expressed in CHO cells by patch-clamp technique; type: cell-based; procedure, shortened: as §2
T1 sequence (Q9UK17 whole entry): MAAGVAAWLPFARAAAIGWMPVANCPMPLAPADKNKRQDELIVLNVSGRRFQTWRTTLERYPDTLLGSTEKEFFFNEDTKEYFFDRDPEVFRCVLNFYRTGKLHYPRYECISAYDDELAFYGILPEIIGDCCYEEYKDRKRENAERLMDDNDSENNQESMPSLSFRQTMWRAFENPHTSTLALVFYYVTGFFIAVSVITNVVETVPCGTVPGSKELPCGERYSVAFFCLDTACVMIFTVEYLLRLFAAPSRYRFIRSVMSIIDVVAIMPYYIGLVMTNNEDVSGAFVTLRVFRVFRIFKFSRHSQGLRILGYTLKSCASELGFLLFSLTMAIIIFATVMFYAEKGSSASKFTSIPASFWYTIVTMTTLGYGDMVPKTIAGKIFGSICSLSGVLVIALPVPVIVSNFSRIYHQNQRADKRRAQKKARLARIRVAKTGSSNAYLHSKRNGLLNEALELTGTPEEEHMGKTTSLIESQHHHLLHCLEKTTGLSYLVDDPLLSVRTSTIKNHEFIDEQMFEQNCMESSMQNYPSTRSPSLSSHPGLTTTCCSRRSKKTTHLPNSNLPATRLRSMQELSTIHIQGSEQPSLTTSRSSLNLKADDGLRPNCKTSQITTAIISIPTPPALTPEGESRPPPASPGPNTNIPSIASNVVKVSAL

[9] = Metabolic stability in Beagle dog liver microsomes assessed as half life; type: ADME, Canis lupus familiaris, Microsome; procedure, shortened: as §1
Cytochrome P450 3A4 = Cytochrome P450 3A4 (Homo sapiens, UniProt P08684); test: Inhibition of CYP3A4 in human liver microsomes; type: ADME, Microsome
Procedure, shortened: (§3)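 Reversible inhibition assayed in human liver microsomes at 0.2 mg/mL protein with probe substrates. CYP3A4 used 2.5 μM midazolam and, separately, 50 μM testosterone. CYP2D6 used 10 μM bufuralol. CYP2C9 used 10 μM diclofenac. IC50 was determined.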

Cytochrome P450 2D6 = Cytochrome P450 2D6 (Homo sapiens, UniProt P10635); test: Inhibition of CYP2D6 in human liver microsomes; type: ADME, Microsome; procedure, shortened: as §3
Cytochrome P450 2C9 = Cytochrome P450 2C9 (Homo sapiens, UniProt P11712); test: Inhibition of CYP2C9 in human liver microsomes; type: ADME, Microsome; procedure, shortened: as §3
[10] = Permeability from apical to basolateral side in human Caco-2 cells at pH 7.4; type: ADME, cell-based; conditions: Caco-2, pH 7.4, read-out: permeability
Procedure, shortened: (§4)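 Caco-2 monolayers at pH 7.4. Bidirectional transport was measured from apical to basolateral and from basolateral to apical. Apparent permeability was reported in cm/s.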

[11] = Permeability from basolateral to apical side in human Caco-2 cells at pH 7.4; type: ADME, cell-based; conditions: Caco-2, pH 7.4, read-out: permeability; procedure, shortened: as §4
[12] = Protein binding in Beagle dog plasma by equilibrium dialysis; type: ADME, cell-free, Canis lupus familiaris; conditions: read-out: PPB (converted)
Procedure, shortened: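 Tritium-labelled compound at 500 ng/mL in male beagle dog or male human plasma. Bound fraction was determined by equilibrium dialysis.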

[13] = Plasma clearance in Beagle dog at 3 mg/kg, iv; type: ADME, organism-based, Canis lupus familiaris; parameters: dose 3 mg/kg, route intravenous
Procedure, shortened: (§5)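 Male beagles; single 30 min intravenous infusion at 3 mg/kg. Plasma clearance, steady-state volume of distribution, elimination half-life and AUC were derived from the plasma concentration–time profile.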

[14] = Volume of distribution at steady state in Beagle dog at 3 mg/kg, iv; type: ADME, organism-based, Canis lupus familiaris; parameters: dose 3 mg/kg, route intravenous; conditions: in vivo, read-out: Vdss; procedure, shortened: as §5
[15] = Half life in Beagle dog at 3 mg/kg, iv; type: ADME, organism-based, Canis lupus familiaris; parameters: dose 3 mg/kg, route intravenous; conditions: in vivo; procedure, shortened: as §5
[16] = AUC in Beagle dog at 3 mg/kg, iv; type: ADME, organism-based, Canis lupus familiaris; parameters: dose 3 mg/kg, route intravenous; conditions: plasma; procedure, shortened: as §5
[17] = Cmax in Beagle dog at 3 mg/kg, po; type: ADME, organism-based, Canis lupus familiaris; parameters: dose 3 mg/kg, route oral; conditions: in vivo
Procedure, shortened: (§6)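 Male beagles dosed orally at 3 mg/kg. Cmax, Tmax, half-life and AUC were taken from plasma levels.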

[18] = Tmax in Beagle dog at 3 mg/kg, po; type: ADME, organism-based, Canis lupus familiaris; parameters: dose 3 mg/kg, route oral; conditions: in vivo; procedure, shortened: as §6
[19] = Half life in Beagle dog at 3 mg/kg, po; type: ADME, organism-based, Canis lupus familiaris; parameters: dose 3 mg/kg, route oral; conditions: in vivo; procedure, shortened: as §6
[20] = AUC in Beagle dog at 3 mg/kg, po; type: ADME, organism-based, Canis lupus familiaris; parameters: dose 3 mg/kg, route oral; conditions: plasma; procedure, shortened: as §6
[21] = Oral bioavailability in Beagle dog at 3 mg/kg; type: ADME, organism-based, Canis lupus familiaris; conditions: in vivo; procedure, shortened: as §6
Canis familiaris [22] = test: Plasma concentration in Beagle dog at 1.9 mg/kg, iv; type: ADME, organism-based, Canis lupus familiaris; parameters: dose 1.9 mg/kg, route intravenous; conditions: in vivo
Canis familiaris [23] = test: Plasma concentration in Beagle dog at 6.3 mg/kg, iv; type: ADME, organism-based, Canis lupus familiaris; parameters: dose 6.3 mg/kg, route intravenous; conditions: in vivo
Canis familiaris [24] = organism: Canis familiaris; test: Antiarrhythmic activity in Beagle dog prolongation of atrial effective refractory period at steady state plasma concentrations of 4.6 uM; type: functional, Canis lupus familiaris, Heart
Canis familiaris [25] = organism: Canis familiaris; test: Antiarrhythmic activity in Beagle dog prolongation of atrial effective refractory period at steady state plasma concentrations of 23 uM; type: functional, Canis lupus familiaris, Heart
Canis familiaris [26] = test: Antiarrhythmic activity in Beagle dog atrial/ventricular tachypacing model assessed as decrease in atrial fibrillation at 3 mg/kg, po after 5 to 10 mins; type: functional, Canis lupus familiaris, Heart; parameters: scale not given: the % may be the effect or the level left
Canis familiaris [27] = test: Antiarrhythmic activity in Beagle dog atrial/ventricular tachypacing model assessed as decrease in atrial fibrillation at 3 mg/kg, po; type: functional, Canis lupus familiaris, Heart; parameters: scale not given: the % may be the effect or the level left
Canis familiaris [28] = test: Antiarrhythmic activity in Beagle dog atrial/ventricular tachypacing model assessed as decrease in total atrial fibrillation at 3 mg/kg, po; type: functional, Canis lupus familiaris, Heart; parameters: scale not given: the % may be the effect or the level left
[29] = target: Voltage-dependent L-type calcium channel subunit alpha-1D (Homo sapiens, UniProt Q01668); test: Inhibition of Cav1.3 expressed in HEK cells by patch-clamp technique
[30] = target: Voltage-dependent L-type calcium channel subunit alpha-1C (Homo sapiens, UniProt Q13936); test: Inhibition of Cav1.2 expressed in HEK cells by patch-clamp technique

CYP3A4, sequence (P08684 whole entry): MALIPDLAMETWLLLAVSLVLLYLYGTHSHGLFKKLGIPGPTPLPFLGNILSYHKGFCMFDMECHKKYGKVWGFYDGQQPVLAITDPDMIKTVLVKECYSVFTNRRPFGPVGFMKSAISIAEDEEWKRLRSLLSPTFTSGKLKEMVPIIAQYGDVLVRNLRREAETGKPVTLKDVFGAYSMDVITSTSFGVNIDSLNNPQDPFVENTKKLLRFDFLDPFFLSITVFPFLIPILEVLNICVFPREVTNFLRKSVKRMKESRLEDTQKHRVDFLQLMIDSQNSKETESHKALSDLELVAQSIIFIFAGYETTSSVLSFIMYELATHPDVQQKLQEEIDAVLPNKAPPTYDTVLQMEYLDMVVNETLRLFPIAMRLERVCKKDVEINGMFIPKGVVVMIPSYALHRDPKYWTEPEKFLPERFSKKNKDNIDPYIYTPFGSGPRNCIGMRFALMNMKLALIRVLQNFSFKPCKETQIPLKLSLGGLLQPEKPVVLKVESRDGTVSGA
Potassium voltage-gated channel subfamily A member 5, sequence (P22460 whole entry): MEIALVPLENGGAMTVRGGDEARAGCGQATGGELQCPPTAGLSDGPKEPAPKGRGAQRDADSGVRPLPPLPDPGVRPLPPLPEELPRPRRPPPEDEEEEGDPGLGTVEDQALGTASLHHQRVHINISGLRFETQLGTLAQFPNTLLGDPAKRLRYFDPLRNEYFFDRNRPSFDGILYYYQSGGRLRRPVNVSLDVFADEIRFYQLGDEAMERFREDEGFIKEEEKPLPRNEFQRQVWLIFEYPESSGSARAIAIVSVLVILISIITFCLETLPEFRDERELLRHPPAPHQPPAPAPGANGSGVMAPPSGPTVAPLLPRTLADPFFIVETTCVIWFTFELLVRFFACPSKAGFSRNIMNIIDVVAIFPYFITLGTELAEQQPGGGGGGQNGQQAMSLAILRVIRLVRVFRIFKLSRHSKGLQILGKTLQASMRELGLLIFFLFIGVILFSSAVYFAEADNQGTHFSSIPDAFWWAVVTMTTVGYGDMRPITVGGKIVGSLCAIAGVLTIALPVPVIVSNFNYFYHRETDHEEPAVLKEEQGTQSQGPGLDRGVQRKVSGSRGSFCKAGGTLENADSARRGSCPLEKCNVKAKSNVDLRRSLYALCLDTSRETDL
Voltage-gated inwardly rectifying potassium channel KCNH2, sequence (Q12809 whole entry): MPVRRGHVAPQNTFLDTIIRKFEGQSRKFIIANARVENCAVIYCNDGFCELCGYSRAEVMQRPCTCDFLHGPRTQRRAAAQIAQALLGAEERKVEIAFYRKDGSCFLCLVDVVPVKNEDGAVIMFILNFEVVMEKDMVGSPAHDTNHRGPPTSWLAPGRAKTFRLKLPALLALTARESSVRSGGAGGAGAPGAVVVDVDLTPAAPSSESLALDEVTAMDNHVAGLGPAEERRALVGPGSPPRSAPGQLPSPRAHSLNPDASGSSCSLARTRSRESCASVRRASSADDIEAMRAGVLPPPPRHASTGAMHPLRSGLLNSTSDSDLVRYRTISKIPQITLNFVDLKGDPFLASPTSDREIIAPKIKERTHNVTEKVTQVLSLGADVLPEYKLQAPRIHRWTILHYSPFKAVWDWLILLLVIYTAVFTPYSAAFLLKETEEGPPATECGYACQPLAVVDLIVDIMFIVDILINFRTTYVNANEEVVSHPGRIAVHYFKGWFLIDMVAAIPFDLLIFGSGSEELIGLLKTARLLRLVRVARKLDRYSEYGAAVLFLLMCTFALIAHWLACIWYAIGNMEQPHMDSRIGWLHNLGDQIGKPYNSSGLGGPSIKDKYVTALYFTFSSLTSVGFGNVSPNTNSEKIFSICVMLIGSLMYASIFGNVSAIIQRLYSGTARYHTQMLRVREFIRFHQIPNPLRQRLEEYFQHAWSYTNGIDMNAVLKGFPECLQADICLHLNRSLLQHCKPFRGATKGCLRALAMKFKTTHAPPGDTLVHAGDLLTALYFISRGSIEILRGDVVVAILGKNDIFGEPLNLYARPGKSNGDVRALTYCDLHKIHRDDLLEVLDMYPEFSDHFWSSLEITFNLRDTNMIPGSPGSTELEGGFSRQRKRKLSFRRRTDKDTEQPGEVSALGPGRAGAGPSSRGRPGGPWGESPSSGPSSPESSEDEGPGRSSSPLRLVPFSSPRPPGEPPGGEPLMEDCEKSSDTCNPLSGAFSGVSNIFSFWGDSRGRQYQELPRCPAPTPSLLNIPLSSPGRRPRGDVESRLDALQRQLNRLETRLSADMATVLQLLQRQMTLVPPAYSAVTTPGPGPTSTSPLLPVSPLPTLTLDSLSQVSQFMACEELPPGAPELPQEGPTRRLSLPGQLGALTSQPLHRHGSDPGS
Potassium voltage-gated channel subfamily A member 3, sequence (P22001 whole entry): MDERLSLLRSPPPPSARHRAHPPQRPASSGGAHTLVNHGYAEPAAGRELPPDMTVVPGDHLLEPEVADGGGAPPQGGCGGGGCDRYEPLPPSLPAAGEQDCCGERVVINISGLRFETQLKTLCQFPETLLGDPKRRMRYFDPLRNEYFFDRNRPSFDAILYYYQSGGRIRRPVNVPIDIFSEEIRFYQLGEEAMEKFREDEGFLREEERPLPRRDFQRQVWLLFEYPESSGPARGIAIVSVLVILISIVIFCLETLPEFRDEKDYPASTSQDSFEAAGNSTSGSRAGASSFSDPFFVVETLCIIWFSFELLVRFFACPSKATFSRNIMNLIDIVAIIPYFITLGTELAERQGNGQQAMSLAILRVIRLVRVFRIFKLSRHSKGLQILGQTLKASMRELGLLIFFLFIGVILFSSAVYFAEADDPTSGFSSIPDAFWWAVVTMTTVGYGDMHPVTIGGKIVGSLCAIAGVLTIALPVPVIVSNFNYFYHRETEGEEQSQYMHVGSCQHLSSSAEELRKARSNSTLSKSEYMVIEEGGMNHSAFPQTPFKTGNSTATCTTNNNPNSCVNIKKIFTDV
Voltage-dependent L-type calcium channel subunit alpha-1D, sequence (Q01668 whole entry): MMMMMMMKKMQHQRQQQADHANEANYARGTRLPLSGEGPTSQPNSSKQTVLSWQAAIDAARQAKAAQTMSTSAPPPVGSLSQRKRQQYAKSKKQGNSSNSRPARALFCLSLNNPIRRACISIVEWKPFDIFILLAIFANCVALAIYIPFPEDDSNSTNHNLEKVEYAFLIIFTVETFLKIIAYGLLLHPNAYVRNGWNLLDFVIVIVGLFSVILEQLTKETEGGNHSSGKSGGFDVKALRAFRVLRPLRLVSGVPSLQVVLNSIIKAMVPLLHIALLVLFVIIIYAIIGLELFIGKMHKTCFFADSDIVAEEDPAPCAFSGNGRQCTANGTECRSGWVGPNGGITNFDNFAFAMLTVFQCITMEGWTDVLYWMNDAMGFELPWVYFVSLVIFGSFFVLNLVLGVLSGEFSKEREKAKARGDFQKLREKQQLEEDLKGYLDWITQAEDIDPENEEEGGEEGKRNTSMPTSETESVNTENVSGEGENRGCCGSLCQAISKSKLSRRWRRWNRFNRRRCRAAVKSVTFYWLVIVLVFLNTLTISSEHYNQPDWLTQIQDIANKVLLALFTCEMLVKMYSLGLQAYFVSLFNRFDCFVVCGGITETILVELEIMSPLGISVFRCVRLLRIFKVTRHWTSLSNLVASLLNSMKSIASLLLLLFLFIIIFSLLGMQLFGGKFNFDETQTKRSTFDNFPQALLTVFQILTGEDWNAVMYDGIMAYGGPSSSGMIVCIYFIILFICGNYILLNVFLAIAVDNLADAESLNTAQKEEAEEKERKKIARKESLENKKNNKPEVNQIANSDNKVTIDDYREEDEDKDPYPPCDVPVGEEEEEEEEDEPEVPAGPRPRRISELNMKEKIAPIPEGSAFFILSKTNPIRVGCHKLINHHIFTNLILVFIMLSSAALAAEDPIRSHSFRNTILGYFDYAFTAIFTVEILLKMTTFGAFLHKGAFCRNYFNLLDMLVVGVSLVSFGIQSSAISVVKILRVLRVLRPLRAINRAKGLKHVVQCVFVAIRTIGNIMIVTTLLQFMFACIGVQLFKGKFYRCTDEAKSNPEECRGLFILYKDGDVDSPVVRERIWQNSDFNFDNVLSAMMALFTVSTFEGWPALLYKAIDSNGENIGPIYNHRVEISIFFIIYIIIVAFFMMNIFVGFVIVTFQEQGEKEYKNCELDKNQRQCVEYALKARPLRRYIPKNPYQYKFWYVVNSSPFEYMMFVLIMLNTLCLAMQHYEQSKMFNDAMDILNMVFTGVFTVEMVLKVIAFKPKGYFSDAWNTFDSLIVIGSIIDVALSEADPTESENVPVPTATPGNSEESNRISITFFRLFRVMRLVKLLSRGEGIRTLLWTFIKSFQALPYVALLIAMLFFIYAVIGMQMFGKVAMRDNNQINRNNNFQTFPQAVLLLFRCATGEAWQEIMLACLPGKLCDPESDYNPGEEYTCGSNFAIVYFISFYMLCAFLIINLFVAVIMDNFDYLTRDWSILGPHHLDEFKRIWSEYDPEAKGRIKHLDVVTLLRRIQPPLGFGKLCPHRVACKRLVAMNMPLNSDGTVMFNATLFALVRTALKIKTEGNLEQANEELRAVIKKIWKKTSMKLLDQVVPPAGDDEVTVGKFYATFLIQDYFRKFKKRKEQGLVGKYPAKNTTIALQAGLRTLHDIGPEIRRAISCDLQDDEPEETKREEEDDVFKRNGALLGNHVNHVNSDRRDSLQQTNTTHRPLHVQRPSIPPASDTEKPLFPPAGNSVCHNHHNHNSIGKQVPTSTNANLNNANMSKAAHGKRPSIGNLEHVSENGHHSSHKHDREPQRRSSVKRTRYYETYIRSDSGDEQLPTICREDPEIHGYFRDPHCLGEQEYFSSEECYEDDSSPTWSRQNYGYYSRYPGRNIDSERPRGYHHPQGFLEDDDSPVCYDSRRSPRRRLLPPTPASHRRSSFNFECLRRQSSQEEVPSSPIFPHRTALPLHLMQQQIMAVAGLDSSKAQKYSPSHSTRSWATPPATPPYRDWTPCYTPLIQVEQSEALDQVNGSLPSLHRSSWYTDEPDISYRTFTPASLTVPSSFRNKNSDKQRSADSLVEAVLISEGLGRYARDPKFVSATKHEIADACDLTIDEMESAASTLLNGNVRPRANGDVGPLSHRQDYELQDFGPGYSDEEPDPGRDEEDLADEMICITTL
Cytochrome P450 3A4, sequence (P08684 whole entry): as the sequence (P08684 whole entry) above

COc1ccc(CCN2C(=O)N(NS(=O)(=O)CF)C[C@@H]2c2ccc(OC)cc2)cc1
IC50 [1]: 0.9 µM | IC50 [2]: 28.3 µM | solubility [3]: 100 µg/mL (≈ 229 µM) | half-life [4]: 13 min | inhibition at 3 µM (CYP3A4): 0%

COc1ccc(CCN2C(=O)N(NS(=O)(=O)Cc3ccccc3)C[C@@H]2c2ccc(OC)cc2)cc1
IC50 [1]: 0.34 µM | IC50 [2]: 4.4 µM | solubility [3]: 1 µg/mL (≈ 2.02 µM) | half-life [4]: 3 min | inhibition at 3 µM (CYP3A4): 82%

COc1ccc(CCN2C(=O)N(NS(C)(=O)=O)C[C@@H]2c2ccc(OC)cc2)cc1
IC50 [1]: 0.33 µM | IC50 [2]: 26.7 µM | solubility [3]: 100 µg/mL (≈ 238 µM) | half-life [4]: 16 min | inhibition at 3 µM (CYP3A4): 50%

COc1ccc(CCN2C(=O)N(NS(=O)(=O)Cc3cccnc3)C[C@@H]2c2ccc(OC)cc2)cc1
IC50 [1]: 0.6 µM | solubility [3]: 23 µg/mL (≈ 46.3 µM) | half-life [4]: 3 min | inhibition at 3 µM (CYP3A4): 90%

COc1ccc(CCN2C(=O)N(NS(C)(=O)=O)CC2c2ccc(C)c(C)c2)cc1 (stereo not drawn)
IC50 [1]: 0.61 µM | IC50 [2]: 15.8 µM | solubility [3]: 17 µg/mL (≈ 40.7 µM) | half-life [4]: 13 min | inhibition at 3 µM (CYP3A4): 77%

COc1ccc(CCN2C(=O)N(NS(C)(=O)=O)C[C@H]2c2ccc(OC)cc2)cc1
IC50 [1]: 0.48 µM | IC50 [2]: 15.1 µM | solubility [3]: 65 µg/mL (≈ 155 µM) | half-life [4]: 30 min | inhibition at 3 µM (CYP3A4): 45% | IC50 [5]: > 30 µM | IC50 [6]: 2.66 µM | IC50 [7]: 1.41 µM | IC50 [8]: 3.87 µM | half-life [9]: 11 min | IC50 (Cytochrome P450 3A4): 37 µM | IC50 (Cytochrome P450 2D6): 180 µM | IC50 (Cytochrome P450 2C9): 47 µM | Papp A→B [10]: 40 ×10⁻⁶ cm/s | Papp B→A [11]: 39 ×10⁻⁶ cm/s | fraction unbound [12]: 0.1 | clearance [13]: 23 mL/min/kg | Vd [14]: 2.2 L/kg | half-life [15]: 72 min | AUC [16]: 2410 ng·h/mL | Cmax [17]: 469 ng/mL | Tmax [18]: 60 min | half-life [19]: 102 min | AUC [20]: 1990 ng·h/mL | bioavailability [21]: 82% | concentration (Canis familiaris [22]): 4.6 µM | concentration (Canis familiaris [23]): 23 µM | Activity (Canis familiaris [24]): 12% | Activity (Canis familiaris [25]): 17% | Activity (Canis familiaris [26]): 63% | Activity (Canis familiaris [27]): 55% | Activity (Canis familiaris [28]): 52% | IC50 [29]: 23.4 µM | IC50 [30]: > 30 µM

COc1ccc(CCN2C(=O)N(NS(C)(=O)=O)CC2c2ccc(C)cc2)cc1 (stereo not drawn)
IC50 [1]: 0.24 µM | IC50 [2]: 11.2 µM | solubility [3]: 42 µg/mL (≈ 104 µM) | half-life [4]: 18 min | inhibition at 3 µM (CYP3A4): 58%

COc1ccc([C@H]2CN(NS(C)(=O)=O)C(=O)N2CCc2ccc(OC(F)(F)F)cc2)cc1
IC50 [1]: 0.52 µM | IC50 [2]: 5.6 µM | solubility [3]: 4 µg/mL (≈ 8.45 µM) | half-life [4]: 15 min | inhibition at 3 µM (CYP3A4): 53%

COc1ccc(CCN2C(=O)N(NS(=O)(=O)CC#N)C[C@@H]2c2ccc(OC)cc2)cc1
IC50 [1]: 0.23 µM | IC50 [2]: 33 µM | solubility [3]: 100 µg/mL (≈ 225 µM) | half-life [4]: 21 min | inhibition at 3 µM (CYP3A4): 7%

— ChEMBL document CHEMBL1154688, “Selective Kv1.5 blockers: development of (R)-1-(methylsulfonylamino)-3-[2-(4-methoxyphenyl)ethyl]-4-(4-methoxyphenyl)-2-imidazolidinone (KVI-020/WYE-160020) as a potential treatment for atrial arrhythmia” (J Med Chem, 2009)
